Tests used:
[1] = target: T1, Gastric inhibitory polypeptide receptor (Homo sapiens, UniProt P48546); assay: Agonist activity at human GIP receptor expressed in HEK293 cells assessed as cAMP accumulation after 30 mins by HTRF assay; assay type: functional, cell-based
T1 sequence (P48546 whole entry): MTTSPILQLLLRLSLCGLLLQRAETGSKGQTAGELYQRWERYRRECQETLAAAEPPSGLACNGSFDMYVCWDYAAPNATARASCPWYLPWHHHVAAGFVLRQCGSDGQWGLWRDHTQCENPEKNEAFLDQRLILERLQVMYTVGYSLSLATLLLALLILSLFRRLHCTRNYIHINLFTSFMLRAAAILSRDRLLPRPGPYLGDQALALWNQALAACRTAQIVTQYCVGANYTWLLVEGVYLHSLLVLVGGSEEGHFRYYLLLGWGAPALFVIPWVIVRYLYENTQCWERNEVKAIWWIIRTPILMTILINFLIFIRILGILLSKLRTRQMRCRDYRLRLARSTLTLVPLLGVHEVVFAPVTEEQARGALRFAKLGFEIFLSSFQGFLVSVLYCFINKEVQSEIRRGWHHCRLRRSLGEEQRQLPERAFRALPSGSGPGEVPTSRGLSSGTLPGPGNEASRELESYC

[2] = Agonist activity at monkey glucagon receptor expressed in HEK293 cells assessed as cAMP accumulation after 30 mins by HTRF assay; assay type: cell-based, Macaca mulatta
How it was run: (§1)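 HEK293 lines stably expressing human or monkey receptor were detached with accutase. Cells were resuspended at 400 000 cells/mL in HBSS/20 mM HEPES/0.1% BSA/2 mM IBMX and exposed to peptide for 30 min at room temperature. cAMP was read by HTRF (665/620 nm) after 1 h lysis.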

[3] = Agonist activity at monkey GIP receptor expressed in HEK293 cells assessed as cAMP accumulation after 30 mins by HTRF assay; assay type: cell-based, Macaca mulatta; how it was run: as §1
[4] = target: Glucagon-like peptide 1 receptor (Homo sapiens, UniProt P43220); assay: Agonist activity at human GLP1R expressed in HEK293 cells assessed as cAMP accumulation after 30 mins by HTRF assay; assay type: functional, cell-based
[5] = target: Glucagon receptor (Homo sapiens, UniProt P47871); assay: Agonist activity at human glucagon receptor expressed in HEK293 cells assessed as cAMP accumulation after 30 mins by HTRF assay; assay type: functional, cell-based
Chain of Glucagon receptor (P47871 whole entry): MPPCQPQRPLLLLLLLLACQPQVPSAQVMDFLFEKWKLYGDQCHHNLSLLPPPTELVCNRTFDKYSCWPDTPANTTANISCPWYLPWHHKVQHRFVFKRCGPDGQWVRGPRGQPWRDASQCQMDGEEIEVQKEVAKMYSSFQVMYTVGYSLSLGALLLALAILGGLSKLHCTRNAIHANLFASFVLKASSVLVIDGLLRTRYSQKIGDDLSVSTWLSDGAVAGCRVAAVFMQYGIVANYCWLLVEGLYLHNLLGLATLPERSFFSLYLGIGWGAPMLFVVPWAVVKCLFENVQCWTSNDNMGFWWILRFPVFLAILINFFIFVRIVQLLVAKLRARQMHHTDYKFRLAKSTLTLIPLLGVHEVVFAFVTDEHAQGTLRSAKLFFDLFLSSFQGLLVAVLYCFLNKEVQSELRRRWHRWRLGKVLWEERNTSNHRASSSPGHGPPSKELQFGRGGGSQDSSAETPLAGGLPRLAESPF

Chain of Glucagon-like peptide 1 receptor (P43220 whole entry): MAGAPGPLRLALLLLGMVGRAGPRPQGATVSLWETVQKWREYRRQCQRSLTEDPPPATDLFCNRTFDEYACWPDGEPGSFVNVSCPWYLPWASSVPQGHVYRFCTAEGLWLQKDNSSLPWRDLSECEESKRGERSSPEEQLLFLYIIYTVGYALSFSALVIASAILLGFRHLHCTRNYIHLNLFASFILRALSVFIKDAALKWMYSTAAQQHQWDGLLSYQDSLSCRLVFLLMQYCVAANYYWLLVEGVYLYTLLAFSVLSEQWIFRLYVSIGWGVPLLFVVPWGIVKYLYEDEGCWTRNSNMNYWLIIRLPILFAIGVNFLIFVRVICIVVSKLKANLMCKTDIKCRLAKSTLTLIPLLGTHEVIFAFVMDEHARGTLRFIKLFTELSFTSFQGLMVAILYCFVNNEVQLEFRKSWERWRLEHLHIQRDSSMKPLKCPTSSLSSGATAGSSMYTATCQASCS

Row | Compound | EC50 [1] [nM] | EC50 ([2]; Macaca mulatta, HEK293, 0.5 h) [nM] | EC50 ([3]; Macaca mulatta, HEK293, 0.5 h) [nM] | EC50 [4] [nM] | EC50 [5] [nM] | EC50 ([2]; hek293) [nM] | EC50 ([3]; hek293) [nM]
1 | CC[C@H](C)[C@H](NC(=O)[C@H](Cc1ccccc1)NC(=O)[C@H](CCC(=O)O)NC(=O)[C@H](CCCCN)NC(=O)[C@H](C)NC(=O)[C@H](C)NC(=O)[C@H](CCC(N)=O)NC(=O)CNC(=O)[C@H](CCC(=O)O)NC(=O)[C@H](CC(C)C)NC(=O)[C@H](Cc1ccc(O)cc1)NC(=O)[C@H](CO)NC(=O)[C@H](CO)NC(=O)[C@@H](NC(=O)[C@H](CC(=O)O)NC(=O)[C@H](CO)NC(=O)[C@@H](NC(=O)[C@H](Cc1ccccc1)NC(=O)[C@@H](NC(=O)CNC(=O)[C@H](CCC(=O)O)NC(=O)[C@H](C)NC(=O)[C@@H](N)Cc1cnc[nH]1)[C@@H](C)O)[C@@H](C)O)C(C)C)C(=O)N[C@@H](C)C(=O)N[C@@H](Cc1c[nH]c2ccccc12)C(=O)N[C@@H](CC(C)C)C(=O)N[C@H](C(=O)N[C@@H](CCCCN)C(=O)NCC(=O)N[C@@H](CCCNC(=N)N)C(=O)O)C(C)C | > 100000 | > 100000 | > 100000 |  |  |  | 
2 | CCCCCCCCCCCCCCCCC(=O)N[C@@H](CCC(=O)N[C@@H](CCC(=O)NCCCC[C@H](NC(=O)[C@H](CCC(N)=O)NC(=O)[C@H](CCCCN)NC(=O)[C@H](CO)NC(=O)[C@H](CC(C)C)NC(=O)[C@H](CC(=O)O)NC(=O)[C@H](CO)NC(=O)[C@@H](NC(=O)[C@H](Cc1ccccc1)NC(=O)[C@@H](NC(=O)CNC(=O)[C@H](CCC(N)=O)NC(=O)C(C)(C)NC(=O)[C@@H](N)Cc1cnc[nH]1)[C@@H](C)O)[C@@H](C)O)C(=O)N[C@@H](CC(=O)O)C(=O)N[C@@H](CCC(=O)O)C(=O)N[C@@H](CCC(N)=O)C(=O)N[C@@H](CCCNC(=N)N)C(=O)N[C@@H](C)C(=O)N[C@@H](CCCCN)C(=O)N[C@@H](CC(C)C)C(=O)N[C@@H](Cc1ccccc1)C(=O)N[C@H](C(=O)N[C@@H](CCC(=O)O)C(=O)N[C@@H](Cc1c[nH]c2ccccc12)C(=O)N[C@@H](CC(C)C)C(=O)N[C@H](C(=O)N[C@@H](C)C(=O)NCC(=O)NCC(=O)N1CCC[C@H]1C(=O)N[C@@H](CO)C(=O)N[C@@H](CO)C(=O)NCC(=O)N[C@@H](C)C(=O)N1CCC[C@H]1C(=O)N1CCC[C@H]1C(=O)N1CCC[C@H]1C(=O)N[C@@H](CO)C(N)=O)[C@@H](C)CC)[C@@H](C)CC)C(=O)O)C(=O)O | 0.0582 |  |  | 0.0053 | 0.0025 |  | 
3 | CCCCCCCCCCCCCCCCC(=O)N[C@@H](CCC(=O)NCCCC[C@H](NC(=O)[C@H](CCC(N)=O)NC(=O)[C@H](CCCCN)NC(=O)[C@H](CO)NC(=O)[C@H](CC(C)C)NC(=O)[C@H](CC(=O)O)NC(=O)[C@H](CO)NC(=O)[C@@H](NC(=O)[C@H](Cc1ccccc1)NC(=O)[C@@H](NC(=O)CNC(=O)[C@H](CCC(N)=O)NC(=O)[C@H](CO)NC(=O)[C@@H](N)Cc1cnc[nH]1)[C@@H](C)O)[C@@H](C)O)C(=O)N[C@@H](CC(=O)O)C(=O)N[C@@H](CO)C(=O)N[C@@H](CCCNC(=N)N)C(=O)N[C@@H](CCCNC(=N)N)C(=O)N[C@@H](C)C(=O)N[C@@H](CCC(N)=O)C(=O)N[C@@H](CC(=O)O)C(=O)N[C@@H](Cc1ccccc1)C(=O)N[C@H](C(=O)N[C@@H](CCC(=O)O)C(=O)N[C@@H](Cc1c[nH]c2ccccc12)C(=O)N[C@@H](CC(C)C)C(=O)N[C@@H](CCCCN)C(=O)N[C@@H](CC(N)=O)C(=O)NCC(=O)NCC(=O)N1CCC[C@H]1C(=O)N[C@@H](CO)C(=O)N[C@@H](CO)C(=O)NCC(=O)N[C@@H](C)C(=O)N1CCC[C@H]1C(=O)N1CCC[C@H]1C(=O)N1CCC[C@H]1C(=O)N[C@@H](CO)C(=O)O)[C@@H](C)CC)C(=O)O | 1.21 |  |  | 0.0039 | 0.0007 |  | 
4 | CCCCCCCCCCCCCCCCC(=O)N[C@@H](CCC(=O)N[C@@H](CCC(=O)NCCCC[C@H](NC(=O)[C@H](CCC(N)=O)NC(=O)[C@H](CCCCN)NC(=O)[C@H](CO)NC(=O)[C@H](CC(C)C)NC(=O)[C@H](CC(=O)O)NC(=O)[C@H](CO)NC(=O)[C@@H](NC(=O)[C@H](Cc1ccccc1)NC(=O)[C@@H](NC(=O)CNC(=O)[C@H](CCC(N)=O)NC(=O)C(C)(C)NC(=O)[C@@H](N)Cc1cnc[nH]1)[C@@H](C)O)[C@@H](C)O)C(=O)N[C@@H](CC(=O)O)C(=O)N[C@@H](CCC(=O)O)C(=O)N[C@@H](CCC(N)=O)C(=O)N[C@@H](CCCNC(=N)N)C(=O)N[C@@H](C)C(=O)N[C@@H](CCCCN)C(=O)N[C@@H](CC(C)C)C(=O)N[C@@H](Cc1ccccc1)C(=O)N[C@H](C(=O)N[C@@H](CCC(=O)O)C(=O)N[C@@H](Cc1c[nH]c2ccccc12)C(=O)N[C@@H](CC(C)C)C(=O)N[C@@H](CCCCN)C(=O)N[C@@H](C)C(=O)NCC(=O)NCC(=O)N1CCC[C@H]1C(=O)N[C@@H](CO)C(=O)N[C@@H](CO)C(=O)NCC(=O)N[C@@H](C)C(=O)N1CCC[C@H]1C(=O)N1CCC[C@H]1C(=O)N1CCC[C@H]1C(=O)N[C@@H](CO)C(N)=O)[C@@H](C)CC)C(=O)O)C(=O)O | 0.224 |  |  | 0.0022 | 0.0044 |  | 
5 | CCCCCCCCCCCCCCCCC(=O)N[C@@H](CCC(=O)N[C@@H](CCC(=O)NCCCC[C@H](NC(=O)[C@H](CCC(N)=O)NC(=O)[C@H](CCCCN)NC(=O)[C@H](CO)NC(=O)[C@H](CC(C)C)NC(=O)[C@H](CC(=O)O)NC(=O)[C@H](CO)NC(=O)[C@@H](NC(=O)[C@H](Cc1ccccc1)NC(=O)[C@@H](NC(=O)CNC(=O)[C@H](CCC(N)=O)NC(=O)C(C)(C)NC(=O)[C@@H](N)Cc1cnc[nH]1)[C@@H](C)O)[C@@H](C)O)C(=O)N[C@@H](CC(=O)O)C(=O)N[C@@H](CCC(=O)O)C(=O)N[C@@H](CCC(N)=O)C(=O)N[C@@H](CCCNC(=N)N)C(=O)N[C@@H](C)C(=O)N[C@@H](CCCCN)C(=O)N[C@@H](CC(C)C)C(=O)N[C@@H](Cc1ccccc1)C(=O)N[C@H](C(=O)N[C@@H](CCC(=O)O)C(=O)N[C@@H](Cc1c[nH]c2ccccc12)C(=O)N[C@@H](CC(C)C)C(=O)N[C@@H](CC(C)C)C(=O)N[C@@H](C)C(=O)NCC(=O)NCC(=O)N1CCC[C@H]1C(=O)N[C@@H](CO)C(=O)N[C@@H](CO)C(=O)NCC(=O)N[C@@H](C)C(=O)N1CCC[C@H]1C(=O)N1CCC[C@H]1C(=O)N1CCC[C@H]1C(=O)N[C@@H](CO)C(N)=O)[C@@H](C)CC)C(=O)O)C(=O)O | 0.189 |  |  | 0.0048 | 0.0016 |  | 
6 | CCCCCCCCCCCCCCCCCCC(=O)N[C@@H](CCC(=O)NCCCC[C@H](NC(=O)[C@H](CCC(N)=O)NC(=O)[C@H](CCCCN)NC(=O)[C@H](CO)NC(=O)[C@H](CC(C)C)NC(=O)[C@H](CC(=O)O)NC(=O)[C@H](CO)NC(=O)[C@@H](NC(=O)[C@H](Cc1ccccc1)NC(=O)[C@@H](NC(=O)CNC(=O)[C@H](CCC(N)=O)NC(=O)C(C)(C)NC(=O)[C@@H](N)Cc1cnc[nH]1)[C@@H](C)O)[C@@H](C)O)C(=O)N[C@@H](CC(=O)O)C(=O)N[C@@H](CCC(=O)O)C(=O)N[C@@H](CCC(N)=O)C(=O)N[C@@H](CCCNC(=N)N)C(=O)N[C@@H](C)C(=O)N[C@@H](CCCCN)C(=O)N[C@@H](CC(C)C)C(=O)N[C@@H](Cc1ccccc1)C(=O)N[C@H](C(=O)N[C@@H](CCC(=O)O)C(=O)N[C@@H](Cc1c[nH]c2ccccc12)C(=O)N[C@@H](CC(C)C)C(=O)N[C@@H](CCCCN)C(=O)N[C@@H](C)C(=O)NCC(=O)NCC(=O)N1CCC[C@H]1C(=O)N[C@@H](CO)C(=O)N[C@@H](CO)C(=O)NCC(=O)N[C@@H](C)C(=O)N1CCC[C@H]1C(=O)N1CCC[C@H]1C(=O)N1CCC[C@H]1C(=O)N[C@@H](CO)C(N)=O)[C@@H](C)CC)C(=O)O | 0.0397 |  |  | 0.0025 | 0.0019 |  | 
7 | GLUCAGON |  |  |  |  |  | 0.0015 | > 100000

— ChEMBL document CHEMBL4118251 (J Med Chem, 2018)
